Results from different studies.
Each line is one published result; the experiments were not run side by side.

The clearance of O=C1CC[C@H](N2Cc3cc(N4CCN(CC5CCN(c6ccc([C@@H]7c8ccc(O)cc8CC[C@@H]7c7ccccc7)cc6)CC5)CC4)ccc3C2=O)C(=O)N1 is reported as 15.4 mL/min/kg (male Sprague-Dawley rat, plasma; intravenous, 5 mg/kg, fed).
With CC1(CN)CCN(c2cnc3c(Sc4ccncc4Cl)n[nH]c3n2)CC1 the clearance was 223 mL/min/kg (male Sprague-Dawley rat, plasma; intravenous, 2 mg/kg).
With O=C(C=Cc1ccccc1)Nc1cc(-c2ccnc(N3CCC(O)CC3)c2)ccn1 the clearance was 229 mL/min/kg (female Sprague-Dawley rat, plasma; intravenous, 5 mg/kg).
With COc1ccccc1C(=O)/C=C/c1cn(Cc2cn(-c3ccnc4cc(Cl)ccc34)nn2)c2ccccc12 the haemolysis was 1.7% (haemolysis; human; 50 µM, 1 h, pH 7.4).
C=C(F)C(=O)N1CCN(c2nc(OC[C@@H]3CCCN3C)nc3c2CCN(c2cccc4cccc(Cl)c24)C3)C[C@@H]1CC#N gave a clearance of 44 mL/min/kg (male Sprague-Dawley rat, plasma; intravenous, 5 mg/kg).
For Nc1ccc(/C=C/C(=O)NCc2cc3cc(-c4ccc(C(=O)N5CCC(F)(F)CC5)cc4)cc(-c4ccc(F)cc4)c3o2)cn1, the clearance was 0.169 mL/min/kg (rat, plasma; intravenous, 1 mg/kg).
The clearance of O=C1c2ccncc2C(=O)c2c1[nH]c1ccccc21 is reported as 13.1 mL/min (rat, plasma; intravenous, 1 mg/kg, single dose).
CN1Cc2c(N)cccc2C(=O)N1C1CCC(=O)NC1=O (centres unmarked) has a clearance of 31.8 mL/min/kg (male Sprague-Dawley rat, plasma; intravenous, 1 mg/kg).
